# Test results as given in ChEMBL document CHEMBL4513216, “Probing the Open Global Health Chemical Diversity Library for Multistage-Active Starting Points for Next-Generation Antimalarials” (ACS Infect Dis, 2020).
# Assay: Toxicity liver stage against HepG2, at 10uM
# Format: cell-based
# Set-up: test concentration 10 uM, cell line HepG2-A16-CD81EGFP
# Details: human, HepG2-A16-CD81EGFP cells; read-out: INHIBITION
# Method in brief: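 Uninfected HepG2-A16-CD81EGFP cells, 3 × 10^3 per well, 1536-well, plated on prespotted compound at 10 μM final, parasite-free screening media added to match infected plates; puromycin 10 μM positive, DMSO 0.5% negative; run in parallel with 48 h PbLuc assay at 37 °C, 5% CO2; viability by CellTiter-Glo luminescence, normalized to controls.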
row,Compound,cytotoxicity at 10 µM [%]
1,CCC(CC)C(=O)c1c[nH]c(C(=O)N2CCN(c3ccccc3)CC2)c1,14.7
2,CN1CCOC[C@H]1c1nc(-c2cccnc2)c[nH]1,-0.405
3,CC(C)C(=O)N1CCOC[C@H](Oc2ccc(C(F)(F)F)cc2)C1,4.53
4,O=C(c1cn(Cc2ccccc2)c2ncccc12)N1CCCCC1,1.2
5,CC[C@@H](C)[C@H](NC(=O)CCn1cc(C(C)=O)c2ccccc21)C(=O)O,-5.27
6,O=c1nc(SCc2ccc(Cl)cc2)c2c(n1CCO)CCC2,12.3
7,NC(=O)c1nnn(-c2ccc(Cl)cc2)n1,8.99
8,CN(C)CC1CSCCCN1S(=O)(=O)Cc1cccc(F)c1 (configuration not stated),-3.63
9,CCC(=O)N1CCC2(CC1)CC(CC(N)=O)c1ccc(F)cc12 (configuration not stated),11.8
10,CNC(=O)c1cc2c(nc1NCC(C)C)CCN(S(C)(=O)=O)CC2,-161
11,Cc1occc1C(=O)N1CCC2(CCN(Cc3nccs3)CC2)C1,-5.33
12,O=C(C1CCCC1)N1CCO[C@H]2[C@H](OCC3CCOCC3)CC[C@@H]21,5.05
13,Cn1c(N)c2c(=O)n(C)c(-c3ccc(Cl)cc3)cc2c(C#N)c1=O,-8.91
14,O=S(=O)(c1ccccc1)N1CCN(CCn2ccnc2)CC1,-21.6
15,Cc1nn(C)c2cnn(Cc3ccc(C(=O)NC4CC4)cc3)c12,6.42
16,COc1ccc(CNc2nc(C3CC3)nc3c(C)nn(C)c23)cc1,5.4
17,Cc1noc(C)c1CCC(=O)N[C@@H]1CCC[C@@H](Oc2cccnc2)[C@@H]1O,-0.903
18,Cc1n[nH]cc1C(=O)N1CCCC1c1cc[nH]n1 (configuration not stated),-23.1
19,Cc1cc2n(n1)[C@@H](C(F)(F)F)C[C@@H](C1CCN(C(=O)C(C)C)CC1)N2,-30
20,CC(=O)c1cc(C(=O)N2Cc3ccccc3OC3(CCOCC3)C2)cs1,-20
21,NCC(=O)N1CCC2(CC1)CN(C(=O)Cc1ccc(Cl)cc1)CCO2,5.56
22,N#Cc1cc2cc(Cl)cnc2nc1O,4.29
23,CCOc1ccc(N(CCC#N)C(=O)c2ccc(SC)nc2)cc1,5.93

row,Compound,cytotoxicity at 10 µM [%]
1,O=C(Nc1cnn(Cc2ccccc2)c1)N1CCN(CCO)CC1,2.11
2,CC(C)(Oc1ccc2c(c1)CCCC2=O)C(=O)NCc1ccco1,-2.74
3,Cc1nc(C)n(CC2CCCCN2c2ccnc(-c3ccccc3)n2)n1 (configuration not stated),-1.17
4,CC(C)(C)n1c(NC(=O)CNC(=O)NC2CC2)nc2ccccc21,4.23
5,CC(NS(=O)(=O)CCCC#N)c1cccc(-n2cccn2)c1 (configuration not stated),1.42
6,CC(C)c1ccc(OCCC(=O)N(C)C)cc1,3.81
7,CC(C)n1cnnc1CNC(=O)CCCOc1ccccc1F,-4.56
8,Cc1cc(COc2ccc(OC3CCCCNC3=O)cc2)on1 (configuration not stated),13.4
9,COCCC(=O)N(C)Cc1nc(C(F)(F)F)cs1,23.3
10,Cn1cc(S(=O)(=O)Nc2ccc(Cl)cn2)cc1C(N)=O,-1.7
11,O=C(CNC(=O)c1ccoc1)NC(c1ccc(F)cc1)C(F)(F)F (configuration not stated),-2.51
12,Cc1cc(CN(C2CC2)C(C)C(C)C)no1 (configuration not stated),0.519
13,O=C1CC2(CCSC2)C(=O)N1Cc1ncc(-c2cccc(F)c2)o1 (configuration not stated),10.3
14,Cn1cc(C(=O)N2CCCC2c2ccc3c(c2)OCCO3)ccc1=O (configuration not stated),3.92
15,COCC(C)NC(=O)c1cncc(Br)c1 (configuration not stated),3.73
16,Cc1noc(NCc2cc(F)ccc2F)n1,-4.86
17,Cc1noc(-c2cccnc2N2CCN(c3cnn(C)c3)CC2)n1,1.12
18,Cn1cc(C2(C)CN(Cc3ccc(O)c(Cl)c3)CCO2)cn1 (configuration not stated),-4.12
19,O=C(NCC1CC(=O)N(CCc2ccccc2)C1)c1ccc[nH]1 (configuration not stated),-0.553
20,Cc1ccc(C(=O)NC2CCCCNC2=O)c(=O)[nH]1 (configuration not stated),-5.49
21,CCN(CC(=O)Nc1cc(Cl)ccc1C)C(=O)c1cnccn1,-0.12
22,CCc1nnc2n1CCN(C(=O)CCc1ccc(C)c(Cl)c1)C2,-4.01
23,O=C(CN1CCN(CCO)CC1)NCCc1c(F)cccc1F,-9.83

row,Compound,cytotoxicity at 10 µM [%]
1,CC(C)CCN1CCN(Cc2nc(C(C)C)no2)CC1,-6.71
2,CC(=O)N1CCC(C(=O)Nc2nc(C3CC3)cs2)CC1,-3.28
3,CC1CN(c2cc(CNCc3cccc4c3OCCO4)ccn2)CCO1 (configuration not stated),3.96
4,Cc1cnc(C(=O)N2CCN(Cc3csc(C)n3)CC2)cn1,-132
5,CN(Cc1ncnn1C)C(=O)c1ccccc1NCc1ccccc1,15.3
6,CCCc1cc(N2CCCCC2Cn2cc(C)cn2)n2ncnc2n1 (configuration not stated),-0.554
7,CNC(=O)C1CCN(Cc2cc3c(cc2O)CCC3)CC1,4.83
8,Cc1nc(C2(NCc3ccc(C#N)cc3F)CCCCC2)no1,-11.2
9,Cc1ccc2c(c1)N(C(=O)C1CCCOC1)CCC2 (configuration not stated),5
10,COC(=O)NC1(C(=O)NCc2ccc(-c3ccn[nH]3)cc2)CCCC1,-7.65
11,CC(C)CC(NS(C)(=O)=O)C(=O)N(C)Cc1nnc2n1CCC2 (configuration not stated),-4.22
12,CN1CCN(C(=O)CCCc2ccccn2)c2ccc(F)cc21,1.66
13,CCCc1cc(NC(=O)c2ccc(Cl)c(N3CCNC3=O)c2)n[nH]1,-4.55
14,COCCN1CCN(CCCc2nnnn2-c2ccccc2)CC1,5.04
15,CC(C)C(NC(=O)c1ccc(Cl)cc1Cl)C(=O)Nc1cnn(C)c1 (configuration not stated),-2.65
16,Cc1ccc(O)c(C(=O)N2CCC(CN3CCCCCC3)CC2)c1,5.52
17,CCCC(=O)NCc1cc(Br)c(OC)c(OC)c1,1.11
18,O=C(C(CNCc1ccncc1)c1ccccc1)N1CCOCC1 (configuration not stated),-19
19,CCN(C(=O)CCCOc1ccccc1F)c1ccncc1,-5.69
20,Cn1ccnc1CN(CCCO)C1CCCc2ccccc21 (configuration not stated),-6.91
21,CC(C)(C)NC(=O)CN1CCN(C(=O)Nc2ccc(F)cc2F)CC1,-23.2
22,COCC1COCCC12CCN(S(=O)(=O)c1ccccc1)CC2 (configuration not stated),0.242
23,CC(=O)NCc1cc2n(n1)CCN(Cc1cccc(Cl)c1Cl)C2,-12.8

row,Compound,cytotoxicity at 10 µM [%]
1,CCn1ncnc1C(C)Nc1cc(C)c2ccc(SC)cc2n1 (configuration not stated),-0.995
2,COc1cccc(CN2CCN(c3cccc(C(C)C)n3)CC2)c1F,4.25
3,CN(C)S(=O)(=O)N1CC[C@]2(O)CCN(CCCc3cccnc3)C[C@@H]2C1,-6.55
4,CC(C)C(=O)NCC(=O)N1CCC2(CC1)c1ccccc1[C@@H](N)[C@@H]2O,0.174
5,COc1cc2[nH]c(=O)c(CN3CCC[C@H]3CO)cc2c(OC)c1OC,-10.7
6,COCc1ccc(C(=O)N2CC[C@@](O)(COC)C(C)(C)C2)o1,-2.69
7,CC(C)Cc1noc(-c2ccc(NCc3noc(C(C)C)n3)nc2)n1,0.178
8,CN(C)c1nc2c(c(N3CCCC4(CC3)CNC(=O)O4)n1)CCCC2 (configuration not stated),-1.07
9,COc1ccc(Cn2c(Cc3c(C)n[nH]c3C)n[nH]c2=O)cc1,-142
10,COCc1cc(N(C)CCC(O)c2ccccc2)n2nccc2n1 (configuration not stated),-2.49
11,COc1ccc(OCCCN(C)C(=O)C2CCCN2C(N)=O)cc1 (configuration not stated),1.7
12,NCC1Cc2cc(F)cc(-c3cnccn3)c2O1 (configuration not stated),-9.78
13,O=C(NCc1ccco1)c1ccc(N2CCOCC2)cc1,4.31
14,CCOC(=O)N1CCN(CC(=O)Nc2nnc(C)s2)CC1,1.31
15,Cc1n[nH]c(C)c1CNC(=O)CSCc1ccccc1Cl,-4.02
16,CN(Cc1ccccc1)C(=O)CN1CCCC(Cn2cncn2)C1 (configuration not stated),-11.8
17,CN(Cc1cnn(C)c1)C(=O)NCc1ccc2c(c1)OCCO2,-8.01
18,Nc1nc(CN2CCCC2Cn2cncn2)nc2ccccc12 (configuration not stated),-11.7
19,CC(C)(C)c1cc(C(=O)NCCN2CCCS2(=O)=O)[nH]n1,-8.16
20,Cc1cc(CN2CCOC(Cn3nc(C)cc3C)C2)on1 (configuration not stated),-5.81
21,COc1ccc(OC)c(C(O)CNC(=O)Nc2ccc(F)cc2F)c1 (configuration not stated),-2.74
22,CCc1ccc(C(=O)N2CCCC(CNS(C)(=O)=O)C2)o1 (configuration not stated),-19.7
23,Cn1ccc(C(=O)NCc2ccccc2CN2CCCCC2)cc1=O,-2.51

row,Compound,cytotoxicity at 10 µM [%]
1,CCn1cc(NC(=O)NCc2ccc3c(c2)OCO3)cn1,-1.1
2,Cc1cc(C(=O)NCC(C)N2CCc3ccccc32)on1 (configuration not stated),-22.8
3,Cc1nc(C2CCCN(C(=O)c3cnn(C4CCCCC4)c3)C2)no1 (configuration not stated),-6.37
4,CCOC(C)C(=O)NCc1ccc(N(C)C)cc1 (configuration not stated),-13.3
5,COc1ccccc1CC1CCCN(CC(=O)NC2CC2)C1 (configuration not stated),6.75
6,O=c1n(CCSCc2ccccc2Cl)nc2ccccn12,-7.68
7,O=C(NCc1ccc(Br)cc1)NCC1CCOC1 (configuration not stated),-4.51
8,COCCN1CCC(NCc2cccnc2)C1 (configuration not stated),-10.4
9,Cc1nc(C)n(CC2CN(c3nnc(C)c(C)c3C#N)CCO2)n1 (configuration not stated),-0.00964
10,Cc1nn(C)c(N2CCOCC2)c1CNC1CCOc2ccccc21 (configuration not stated),-7.44
11,COc1ccc(CCN2CCc3c(nc(C4CC4)n3C)C2)cc1,-0.729
12,c1cnc(Nc2cc(CCC3CCCNC3)ccn2)cn1 (configuration not stated),-7.58
13,O=C(c1ccccc1F)N1CC2(CCNCC2)c2cc(Cl)ccc21,-3.31
14,Cc1nc(CN2CCc3ncnc(-c4cccnc4)c3CC2)cs1,7.51
15,COCC1CC2(CCN(C(=O)c3ccc(C)nc3)CC2)CO1 (configuration not stated),-127
16,COCCN1C[C@H]2CC[C@@]3(N=C(C)N(CC4CC4)C3=O)[C@H]2C1,-7.5
17,CC(C)CN1CCC2(CC1)C(=O)Nc1ccc(C(=O)NC(C)C)cc12,-13.9
18,CCCN1C(=O)[C@@H]2CC[C@H]1CN(S(=O)(=O)c1cccc(Cl)c1)C2,-2.78
19,CNc1nc(C)c(C(=O)N2C[C@@H]3CC[C@H]2CN(c2cnccn2)C3)s1,13.6
20,CC(C)=CCN1C(=O)[C@@H]2CC[C@H]1CN(Cc1cccnc1N)C2,12.3
